Measured values published in ChEMBL document CHEMBL3407388, “Synthesis, anticancer activity and molecular docking studies on a series of heterocyclic trans-cyanocombretastatin analogues as antitubulin agents” (2015).

Legend:
Type in all cases: functional
HL-60(TB) = assay: Cytotoxicity against human HL-60(TB) cells assessed as growth inhibition after 48 hrs by SRB assay; conditions: HL-60, 48 h
Procedure, shortened: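 NCI 60-cell panel, leukemia subpanel. Five-dose screen at 10-fold dilutions from 10−4 to 10−8 M with 48 h drug exposure. GI50 is the molar concentration giving 50% reduction in net cell growth compared with cell numbers on day 0.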

K562 = assay: Cytotoxicity against human K562 cells assessed as growth inhibition after 48 hrs by SRB assay; conditions: K562, 48 h
Procedure, shortened: (§1)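 NCI 60-cell panel; compounds passing a single-dose screen (10−5 M, 48 h) were tested at five 10-fold dilutions (10−4 to 10−8 M) with 48 h drug exposure. GI50 is the molar concentration giving 50% reduction in net cell growth relative to cell numbers on day 0.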

MOLT-4 = assay: Cytotoxicity against human MOLT4 cells assessed as growth inhibition after 48 hrs by SRB assay; conditions: MOLT-4, 48 h; procedure, shortened: as §1
RPMI-8226 = assay: Cytotoxicity against human RPMI8226 cells assessed as growth inhibition after 48 hrs by SRB assay; conditions: RPMI-8226, 48 h; procedure, shortened: as §1
NCI-H226 = assay: Cytotoxicity against human NCI-H226 cells assessed as growth inhibition after 48 hrs by SRB assay; conditions: NCI-H226, 48 h; procedure, shortened: as §1
NCI-H23 = assay: Cytotoxicity against human NCI-H23 cells assessed as growth inhibition after 48 hrs by SRB assay; conditions: NCI-H23, 48 h; procedure, shortened: as §1
NCI-H460 = assay: Cytotoxicity against human NCI-H460 cells assessed as growth inhibition after 48 hrs by SRB assay; conditions: NCI-H460, 48 h; procedure, shortened: as §1
HCC 2998 = assay: Cytotoxicity against human HCC2998 cells assessed as growth inhibition after 48 hrs by SRB assay; conditions: HCC 2998, 48 h; procedure, shortened: as §1
[1] = Cytotoxicity against human HCT116 cells assessed as growth inhibition after 48 hrs by SRB assay; conditions: HCT-116, 48 h; procedure, shortened: as §1
[2] = Cytotoxicity against human HCT15 cells assessed as growth inhibition after 48 hrs by SRB assay; conditions: HCT-15, 48 h; procedure, shortened: as §1
HT-29 = assay: Cytotoxicity against human HT-29 cells assessed as growth inhibition after 48 hrs by SRB assay; conditions: HT-29, 48 h; procedure, shortened: as §1
KM12 = assay: Cytotoxicity against human KM12 cells assessed as growth inhibition after 48 hrs by SRB assay; conditions: KM12, 48 h; procedure, shortened: as §1
SW-620 = assay: Cytotoxicity against human SW620 cells assessed as growth inhibition after 48 hrs by SRB assay; conditions: SW-620, 48 h
SF-268 = assay: Cytotoxicity against human SF268 cells assessed as growth inhibition after 48 hrs by SRB assay; conditions: SF-268, 48 h; procedure, shortened: as §1
SF-295 = assay: Cytotoxicity against human SF295 cells assessed as growth inhibition after 48 hrs by SRB assay; conditions: SF-295, 48 h; procedure, shortened: as §1
SF-539 = assay: Cytotoxicity against human SF539 cells assessed as growth inhibition after 48 hrs by SRB assay; conditions: SF-539, 48 h; procedure, shortened: as §1
SNB-19 = assay: Cytotoxicity against human SNB19 cells assessed as growth inhibition after 48 hrs by SRB assay; conditions: SNB-19, 48 h; procedure, shortened: as §1
SNB-75 = assay: Cytotoxicity against human SNB75 cells assessed as growth inhibition after 48 hrs by SRB assay; conditions: SNB-75, 48 h
U-251 = assay: Cytotoxicity against human U251 cells assessed as growth inhibition after 48 hrs by SRB assay; conditions: U-251, 48 h
LOX IMVI = assay: Cytotoxicity against human LOXIMVI cells assessed as growth inhibition after 48 hrs by SRB assay; procedure, shortened: as §1
M14 = assay: Cytotoxicity against human M14 cells assessed as growth inhibition after 48 hrs by SRB assay; conditions: M14, 48 h; procedure, shortened: as §1
MDA-MB-435 = assay: Cytotoxicity against human MDA-MB-435 cells assessed as growth inhibition after 48 hrs by SRB assay; conditions: MDA-MB-435, 48 h; procedure, shortened: as §1
SK-MEL-5 = assay: Cytotoxicity against human SK-MEL-5 cells assessed as growth inhibition after 48 hrs by SRB assay; conditions: SK-MEL-5, 48 h; procedure, shortened: as §1
[3] = Cytotoxicity against human UACC62 cells assessed as growth inhibition after 48 hrs by SRB assay; conditions: UACC-62, 48 h
IGROV-1 = assay: Cytotoxicity against human IGROV1 cells assessed as growth inhibition after 48 hrs by SRB assay; conditions: IGROV-1, 48 h; procedure, shortened: as §1
[4] = Cytotoxicity against human OVCAR3 cells assessed as growth inhibition after 48 hrs by SRB assay; conditions: OVCAR-3, 48 h; procedure, shortened: as §1
[5] = Cytotoxicity against human OVCAR4 cells assessed as growth inhibition after 48 hrs by SRB assay; conditions: OVCAR-4, 48 h; procedure, shortened: as §1
[6] = Cytotoxicity against human OVCAR5 cells assessed as growth inhibition after 48 hrs by SRB assay; conditions: OVCAR-5, 48 h; procedure, shortened: as §1
[7] = Cytotoxicity against human OVCAR8 cells assessed as growth inhibition after 48 hrs by SRB assay; conditions: OVCAR-8, 48 h; procedure, shortened: as §1
[8] = Cytotoxicity against human NCI-ADR-RES cells assessed as growth inhibition after 48 hrs by SRB assay; procedure, shortened: as §1
SK-OV-3 = assay: Cytotoxicity against human SKOV3 cells assessed as growth inhibition after 48 hrs by SRB assay; conditions: SK-OV-3, 48 h; procedure, shortened: as §1
786-0 = assay: Cytotoxicity against human 786-0 cells assessed as growth inhibition after 48 hrs by SRB assay; conditions: 786-0, 48 h; procedure, shortened: as §1
A498 = assay: Cytotoxicity against human A498 cells assessed as growth inhibition after 48 hrs by SRB assay; conditions: A498, 48 h; procedure, shortened: as §1
RXF 393 = assay: Cytotoxicity against human RXF393 cells assessed as growth inhibition after 48 hrs by SRB assay; conditions: RXF 393, 48 h; procedure, shortened: as §1
SN12C = assay: Cytotoxicity against human SN12C cells assessed as growth inhibition after 48 hrs by SRB assay; procedure, shortened: as §1
TK-10 = assay: Cytotoxicity against human TK10 cells assessed as growth inhibition after 48 hrs by SRB assay; conditions: TK-10, 48 h
[9] = Cytotoxicity against human UO31 cells assessed as growth inhibition after 48 hrs by SRB assay; conditions: UO-31, 48 h
[10] = Cytotoxicity against human PC3 cells assessed as growth inhibition after 48 hrs by SRB assay; conditions: PC-3, 48 h; procedure, shortened: as §1
DU-145 = assay: Cytotoxicity against human DU145 cells assessed as growth inhibition after 48 hrs by SRB assay; conditions: DU-145, 48 h; procedure, shortened: as §1
MCF7 = assay: Cytotoxicity against human MCF7 cells assessed as growth inhibition after 48 hrs by SRB assay; conditions: MCF7, 48 h; procedure, shortened: as §1
MDA-MB-231 = assay: Cytotoxicity against human MDA-MB-231 cells assessed as growth inhibition after 48 hrs by SRB assay; conditions: MDA-MB-231, 48 h; procedure, shortened: as §1
[11] = Cytotoxicity against human Hs578T cells assessed as growth inhibition after 48 hrs by SRB assay; conditions: Hs-578T; procedure, shortened: as §1
BT-549 = assay: Cytotoxicity against human BT549 cells assessed as growth inhibition after 48 hrs by SRB assay; conditions: BT-549, 48 h; procedure, shortened: as §1

SMILES: COc1cc(/C(C#N)=C/c2cc3ccccc3o2)cc(OC)c1OC
- GI50 (HL-60(TB)): < 10 nM
- GI50 (K562): < 10 nM
- GI50 (MOLT-4): 47 nM
- GI50 (RPMI-8226): 19 nM
- GI50 (NCI-H226): < 10 nM
- GI50 (NCI-H23): < 10 nM
- GI50 (NCI-H460): < 10 nM
- GI50 (HCC 2998): 10 nM
- GI50 [1]: < 10 nM
- GI50 [2]: < 10 nM
- GI50 (HT-29): < 10 nM
- GI50 (KM12): < 10 nM
- GI50 (SW-620): < 10 nM
- GI50 (SF-268): 247 nM
- GI50 (SF-295): < 10 nM
- GI50 (SF-539): < 10 nM
- GI50 (SNB-19): < 10 nM
- GI50 (SNB-75): < 10 nM
- GI50 (U-251): < 10 nM
- GI50 (LOX IMVI): < 10 nM
- GI50 (M14): < 10 nM
- GI50 (MDA-MB-435): < 10 nM
- GI50 (SK-MEL-5): < 10 nM
- GI50 [3]: < 10 nM
- GI50 (IGROV-1): 22 nM
- GI50 [4]: < 10 nM
- GI50 [5]: 39 nM
- GI50 [6]: 42 nM
- GI50 [7]: < 10 nM
- GI50 [8]: < 10 nM
- GI50 (SK-OV-3): < 10 nM
- GI50 (786-0): < 10 nM
- GI50 (A498): < 10 nM
- GI50 (RXF 393): < 10 nM
- GI50 (SN12C): < 10 nM
- GI50 (TK-10): 73600 nM
- GI50 [9]: 2290 nM
- GI50 [10]: < 10 nM
- GI50 (DU-145): < 10 nM
- GI50 (MCF7): 23 nM
- GI50 (MDA-MB-231): 28 nM
- GI50 [11]: < 10 nM
- GI50 (BT-549): 29 nM

SMILES: COc1cc(/C(C#N)=C/c2cc3ccccc3n2Cc2ccc(C#N)cc2)cc(OC)c1OC
- GI50 (HL-60(TB)): 31 nM
- GI50 (K562): 39 nM
- GI50 (MOLT-4): 274 nM
- GI50 (RPMI-8226): 199 nM
- GI50 (NCI-H226): 14500 nM
- GI50 (NCI-H23): 246 nM
- GI50 (NCI-H460): 93 nM
- GI50 (HCC 2998): 265 nM
- GI50 [1]: 47 nM
- GI50 [2]: 89 nM
- GI50 (HT-29): 48 nM
- GI50 (KM12): 47 nM
- GI50 (SW-620): 48 nM
- GI50 (SF-268): 86 nM
- GI50 (SF-295): 37 nM
- GI50 (SF-539): 39 nM
- GI50 (SNB-19): 85 nM
- GI50 (SNB-75): 39 nM
- GI50 (U-251): 44 nM
- GI50 (LOX IMVI): 90 nM
- GI50 (M14): 56 nM
- GI50 (MDA-MB-435): 24 nM
- GI50 (SK-MEL-5): 60 nM
- GI50 [3]: 58 nM
- GI50 (IGROV-1): 183 nM
- GI50 [4]: 42 nM
- GI50 [5]: 672 nM
- GI50 [6]: 259 nM
- GI50 [7]: 124 nM
- GI50 [8]: 73 nM
- GI50 (SK-OV-3): 87 nM
- GI50 (786-0): 137 nM
- GI50 (A498): 29 nM
- GI50 (RXF 393): 55 nM
- GI50 (SN12C): 269 nM
- GI50 (TK-10): 20100 nM
- GI50 [9]: 201 nM
- GI50 [10]: 105 nM
- GI50 (DU-145): 207 nM
- GI50 (MCF7): 39 nM
- GI50 (MDA-MB-231): 294 nM
- GI50 [11]: 92 nM
- GI50 (BT-549): 109 nM

SMILES: COc1cc(OC)cc(/C(C#N)=C/c2nc3ccccc3s2)c1
- GI50 (HL-60(TB)): 345 nM
- GI50 (K562): 333 nM
- GI50 (MOLT-4): 3380 nM
- GI50 (RPMI-8226): 2290 nM
- GI50 (NCI-H226): 4110 nM
- GI50 (NCI-H23): 2840 nM
- GI50 (NCI-H460): 2860 nM
- GI50 (HCC 2998): 8390 nM
- GI50 [1]: 404 nM
- GI50 [2]: 414 nM
- GI50 (HT-29): 438 nM
- GI50 (KM12): 2010 nM
- GI50 (SW-620): 343 nM
- GI50 (SF-268): 3090 nM
- GI50 (SF-295): 2460 nM
- GI50 (SF-539): 1680 nM
- GI50 (SNB-19): > 10000 nM
- GI50 (SNB-75): 2130 nM
- GI50 (U-251): 1910 nM
- GI50 (LOX IMVI): 1840 nM
- GI50 (M14): 1210 nM
- GI50 (MDA-MB-435): 199 nM
- GI50 (SK-MEL-5): 1370 nM
- GI50 [3]: 755 nM
- GI50 (IGROV-1): 706 nM
- GI50 [4]: 285 nM
- GI50 [5]: > 10000 nM
- GI50 [6]: 4850 nM
- GI50 [7]: 3130 nM
- GI50 [8]: 1470 nM
- GI50 (SK-OV-3): 1790 nM
- GI50 (786-0): 2440 nM
- GI50 (A498): 417 nM
- GI50 (RXF 393): 551 nM
- GI50 (SN12C): 4680 nM
- GI50 (TK-10): 2780 nM
- GI50 [9]: 679 nM
- GI50 [10]: 2740 nM
- GI50 (DU-145): 1070 nM
- GI50 (MCF7): 399 nM
- GI50 (MDA-MB-231): 6740 nM
- GI50 [11]: 2010 nM
- GI50 (BT-549): 3450 nM
